These results are taken from ChEMBL document CHEMBL3774359, “Synthesis of benzofuran derivatives as selective inhibitors of tissue-nonspecific alkaline phosphatase: effects on cell toxicity and osteoblast-induced mineralization” (Bioorg Med Chem Lett, 2016).

For orientation: IC50 means the concentration at which inhibition is half-maximal. As usually defined, the Ki is a measure of affinity in units of concentration, obtained from inhibition or displacement. The inhibition is the share of the control response that was lost under treatment.

Series [1] deals with T1, Alkaline phosphatase, placental type (Homo sapiens, UniProt P05187). The series is described as follows: Inhibition of human placental alkaline phosphatase using para-nitrophenylphosphate as substrate preincubated for 10 mins at pH 7.8 followed by substrate addition.
Series [2] in a line: Inhibition of porcine kidney TNAP using para-nitrophenylphosphate as substrate preincubated for 10 mins at pH 10.4 followed by substrate addition.
The target of series [3] is T2, Intestinal-type alkaline phosphatase (Bos taurus, UniProt P19111). Put plainly: Inhibition of bovine intestinal alkaline phosphatase using para-nitrophenylphosphate as substrate preincubated for 10 mins at pH 7.8 followed by substrate addition.
Series [4] in a line: Inhibition of porcine kidney TNAP using para-nitrophenylphosphate as substrate preincubated for 10 mins at pH 7.8 followed by substrate addition.
Series [5] concerns the target T1, Alkaline phosphatase, placental type. Put plainly: Inhibition of human placental alkaline phosphatase using para-nitrophenylphosphate as substrate preincubated for 10 mins at pH 10.4 followed by substrate addition.
In series [6] the target is T2, Intestinal-type alkaline phosphatase. The series is described as follows: Inhibition of bovine intestinal alkaline phosphatase using para-nitrophenylphosphate as substrate preincubated for 10 mins at pH 10.4 followed by substrate addition.
Series [7] is described as follows: Inhibition of porcine kidney TNAP using para-nitrophenylphosphate as substrate preincubated for 10 mins at pH 7.8 followed by substrate addition. Also noted: species or system Sus scrofa.
For series [8], the target named is T3, Alkaline phosphatase, tissue-nonspecific isozyme (Mus musculus) (UniProt P09242).
T3 sequence (whole entry): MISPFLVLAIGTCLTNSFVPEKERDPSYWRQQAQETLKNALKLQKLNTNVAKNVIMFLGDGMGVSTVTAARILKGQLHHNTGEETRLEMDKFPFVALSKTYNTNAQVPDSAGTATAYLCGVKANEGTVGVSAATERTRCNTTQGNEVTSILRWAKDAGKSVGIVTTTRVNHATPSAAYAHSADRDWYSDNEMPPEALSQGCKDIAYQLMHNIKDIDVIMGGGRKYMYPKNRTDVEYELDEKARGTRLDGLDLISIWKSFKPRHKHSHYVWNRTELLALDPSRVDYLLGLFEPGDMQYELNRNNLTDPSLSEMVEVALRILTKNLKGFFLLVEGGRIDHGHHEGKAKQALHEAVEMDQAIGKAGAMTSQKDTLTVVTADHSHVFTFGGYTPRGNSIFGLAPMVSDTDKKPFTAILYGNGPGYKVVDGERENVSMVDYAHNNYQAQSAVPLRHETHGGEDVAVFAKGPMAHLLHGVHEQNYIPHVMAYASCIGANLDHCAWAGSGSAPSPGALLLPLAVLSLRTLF
The settings on record: C57BL/6J, 10 to 40 uM.

Series [9] is described as follows: Cytotoxicity against mouse primary osteoblasts assessed as reduction in cell viability at 10 to 40 uM after 3 days by MTT assay. Conditions: osteoblast, 72 h. It is filed as cell-based. In short, it runs like this:
(§1)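 Cells (human osteoblast-like Saos-2 and MG63, mouse vascular smooth muscle line MOVAS-1, mouse primary osteoblasts) were incubated with or without inhibitor for 3 days. Viability was read by MTT assay.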
(In general: Formazan colour is commonly taken as a measure of viable cells.)

Series [10] can be described thus: Cytotoxicity against human Saos2 cells assessed as reduction in cell viability at 10 to 40 uM after 3 days by MTT assay. The series is classed as cell-based. The settings on record: saos-2, 72 h. In short, it runs like this: as §1
Series [11] concerns the target T3, Alkaline phosphatase, tissue-nonspecific isozyme (Mus musculus). Put plainly: Inhibition of TNAP in C57BL/6J mouse primary osteoblasts assessed as reduction of ascorbic acid and beta-glycerophosphate-induced mineralization at 10 uM after 6 days by alizarin red-s staining based assay relative to control. In short, it runs like this:
(§2)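 Saos-2 cells and mouse primary osteoblasts received ascorbic acid plus β-glycerophosphate to stimulate differentiation and mineralization, with or without inhibitor. Mineral was quantified by Alizarin Red-S staining and expressed as percent of a control containing DMSO 0.1% (mL:mL) without inhibitor. Experiments were repeated in triplicate for each inhibitor (n = 9).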

The species named for the next series is Sus scrofa. Put plainly: Uncompetitive inhibition of porcine kidney TNAP using para-nitrophenylphosphate as substrate preincubated for 10 mins at pH 7.8 to 10.4 followed by substrate addition.
Series [12] has as its target T4, Alkaline phosphatase, tissue-nonspecific isozyme (Homo sapiens) (UniProt P05186).
T4 sequence (whole entry): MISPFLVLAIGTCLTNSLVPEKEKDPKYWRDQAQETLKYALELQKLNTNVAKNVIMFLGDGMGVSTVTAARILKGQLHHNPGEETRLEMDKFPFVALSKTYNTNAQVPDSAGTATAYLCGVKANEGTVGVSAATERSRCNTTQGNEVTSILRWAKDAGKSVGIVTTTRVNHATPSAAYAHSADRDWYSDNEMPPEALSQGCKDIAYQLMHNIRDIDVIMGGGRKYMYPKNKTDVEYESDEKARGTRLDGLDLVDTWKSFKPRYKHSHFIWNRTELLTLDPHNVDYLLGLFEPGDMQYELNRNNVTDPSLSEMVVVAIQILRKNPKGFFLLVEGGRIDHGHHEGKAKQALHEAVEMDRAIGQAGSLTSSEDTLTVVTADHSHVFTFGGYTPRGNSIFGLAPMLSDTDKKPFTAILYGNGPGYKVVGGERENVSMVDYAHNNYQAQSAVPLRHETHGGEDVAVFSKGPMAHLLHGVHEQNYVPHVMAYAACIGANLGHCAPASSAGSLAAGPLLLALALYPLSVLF
Put plainly: Inhibition of TNAP in human Saos2 cells assessed as reduction of ascorbic acid and beta-glycerophosphate-induced mineralization at 20 to 40 uM after 6 days by alizarin red-s staining based assay. The series is classed as cell-based. Conditions: SAOS-2. In short, it runs like this:
as §2

Series [13] can be described thus: Cytotoxicity against mouse MOVAS1 cells assessed as reduction in cell viability at 10 to 40 uM after 3 days by MTT assay. The series is classed as cell-based. The settings on record: movas1, 72 h. In short, it runs like this:
as §1

The nature of series [14]: Cytotoxicity against human MG63 cells assessed as reduction in cell viability at 10 to 40 uM after 3 days by MTT assay. The series is classed as cell-based. Conditions: mg-63, 72 h. In short, it runs like this: as §1

Active and inactive are the calls of the source. The rule behind the calls is not given here.

T2 sequence (P19111 whole entry): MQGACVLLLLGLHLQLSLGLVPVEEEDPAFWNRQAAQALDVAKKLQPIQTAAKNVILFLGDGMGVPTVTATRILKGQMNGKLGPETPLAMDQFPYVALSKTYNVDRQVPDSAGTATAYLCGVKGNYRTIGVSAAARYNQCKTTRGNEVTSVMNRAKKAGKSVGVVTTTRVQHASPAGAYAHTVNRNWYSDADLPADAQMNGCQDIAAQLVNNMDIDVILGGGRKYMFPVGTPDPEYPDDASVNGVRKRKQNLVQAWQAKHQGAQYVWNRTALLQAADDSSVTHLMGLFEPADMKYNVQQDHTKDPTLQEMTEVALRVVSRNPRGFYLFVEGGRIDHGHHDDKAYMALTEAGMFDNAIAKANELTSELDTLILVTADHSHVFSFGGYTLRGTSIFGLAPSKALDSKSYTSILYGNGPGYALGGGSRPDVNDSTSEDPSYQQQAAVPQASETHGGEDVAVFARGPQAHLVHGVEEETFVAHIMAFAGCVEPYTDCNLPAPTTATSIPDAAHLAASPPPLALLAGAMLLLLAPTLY
T1 sequence (P05187 whole entry): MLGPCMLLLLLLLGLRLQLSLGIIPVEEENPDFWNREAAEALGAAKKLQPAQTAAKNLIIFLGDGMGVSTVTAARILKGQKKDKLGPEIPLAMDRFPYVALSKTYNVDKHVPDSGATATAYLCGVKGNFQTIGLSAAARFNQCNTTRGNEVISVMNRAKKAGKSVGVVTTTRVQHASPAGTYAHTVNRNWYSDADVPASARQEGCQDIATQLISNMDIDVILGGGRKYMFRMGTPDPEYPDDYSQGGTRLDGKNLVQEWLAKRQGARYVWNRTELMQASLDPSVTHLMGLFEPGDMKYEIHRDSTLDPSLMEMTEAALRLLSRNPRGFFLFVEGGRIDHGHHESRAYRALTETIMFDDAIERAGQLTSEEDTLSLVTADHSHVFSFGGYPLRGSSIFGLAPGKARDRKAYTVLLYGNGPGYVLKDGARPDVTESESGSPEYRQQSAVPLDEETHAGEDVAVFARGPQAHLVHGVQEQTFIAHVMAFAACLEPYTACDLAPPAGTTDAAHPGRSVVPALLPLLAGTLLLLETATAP

On to `N=c1sccn1CC(=O)c1cc2ccccc2o1`, for which the IC50 in series [1], in series [2], in series [3], in series [4], in series [5] and in [6] was above 400 µM in each case.

For the molecule `c1ccc([C@H]2CN3CCSC3=N2)cc1` [LEVAMISOLE], the 50% inhibitory concentration (IC50) was above 400 µM in [1]; 41 µM in [2]; above 400 µM in series [3]; 256 µM in series [4]; above 400 µM in series [5]; above 400 µM in series [6]. The affinity in [7] corresponds to a Ki of 47 µM. Further, the inhibition entry in series [8] is “inactive”.

On to `C1=CN2CC(c3cc4ccccc4o3)N=C2S1` (centres undefined), for which the half-inhibitory concentration (IC50) in [1] was above 400 µM; in series [2] it was 28 µM; in series [3], above 400 µM; in series [4], 124 µM; in series [5], above 400 µM; in series [6] it was above 400 µM. In addition, the Activity result in series [9], in series [10], in [13] and in [14] was “Non-toxic” throughout. Moreover, affinity in [7] was put at a Ki of 32 µM. Moreover, the inhibition in series [11] came out at 20%. The inhibition entry (in the series listed under Sus scrofa; in series [12]) was “Active” each time.

Consider `N=c1sccn1CC(O)c1cc2ccccc2o1` (centres undefined), for which the half-inhibitory concentration (IC50) in series [1], in [2], in series [3], in series [4], in [5] and in series [6] was above 400 µM in each case.
